Assay outcomes: PubChem, Sanford-Burnham Center for Chemical Genomics
APOBEC3A inh: inhibitors of human APOBEC3A DNA deaminase; hit rate 0.41% among 330,000; recombinant A3A, FAM/TAMRA ssDNA deamination fluorescence; P31941; inhibition, % at 20 µM;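 active means at least 40% inhibition at 20 µM here, with at most 30% in a related deaminase screen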;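 further: plate controls were A3A with DMSO for no effect and wells lacking A3A enzyme for full effect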
Target sequence (P31941 whole entry, looked up): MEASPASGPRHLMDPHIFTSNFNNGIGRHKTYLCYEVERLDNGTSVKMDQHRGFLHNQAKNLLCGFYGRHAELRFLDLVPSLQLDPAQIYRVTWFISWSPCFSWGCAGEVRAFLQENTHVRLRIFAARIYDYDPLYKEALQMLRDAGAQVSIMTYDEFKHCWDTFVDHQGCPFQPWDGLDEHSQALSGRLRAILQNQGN
APJ agonist: APJ receptor agonism; P35414; CHO-K1 APJ PathHunter beta-arrestin, luminescence; 0% DMSO wells, 100% apelin; activation, % at 20 µM; hit rate 0.11% among 330,000;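 active means activation more than six SD over the plate average, tested at 20 µM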;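 further: 0% = DMSO alone and 100% = apelin-13 at 10 nM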
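Test system – PathHunter CHO-K1 APJ (AGTRL-1) beta-arrestin reporter cells · Input – 1000 cells/well · Compound – single test compound dose, 20 µM final, 1% DMSO · Times – compound stimulation 90 min at 25 °C, detection 60 min · Technique – beta-gal luminescence · Read-out basis – APJ–arrestin association signal · Control set – negative DMSO alone, positive Apelin-13 at 10 nM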
CXCR6 inh: inhibitors of human CXCR6 receptor. O00574. CHO-K1 PathHunter CXCR6 beta-arrestin, luminescence. inhibition, % at 20 µM. hit rate 0.36% among 360,000; in the data active means inhibition above about 34%, passing the limit was not always enough;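 further: antagonist mode with CXCL16 agonist at 10 nM final; 0% = 10 nM CXCL16 with DMSO and 100% = unstimulated wells without agonist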
Target sequence (O00574 whole entry, looked up): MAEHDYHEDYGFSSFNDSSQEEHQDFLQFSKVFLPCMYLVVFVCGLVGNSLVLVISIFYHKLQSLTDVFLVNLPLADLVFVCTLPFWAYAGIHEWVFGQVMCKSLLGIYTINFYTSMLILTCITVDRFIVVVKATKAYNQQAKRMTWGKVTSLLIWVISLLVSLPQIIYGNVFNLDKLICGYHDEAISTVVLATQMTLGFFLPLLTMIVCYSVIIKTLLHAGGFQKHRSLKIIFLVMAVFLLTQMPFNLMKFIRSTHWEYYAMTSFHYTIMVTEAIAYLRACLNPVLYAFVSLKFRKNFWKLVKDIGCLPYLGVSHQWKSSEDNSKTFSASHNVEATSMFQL
APJ antagonist: APJ receptor antagonism. P35414. CHO-K1 APJ beta-arrestin complementation, luminescence. inhibition, % at 20 µM. hit rate 0.32% among 330,000. AID 2521;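 active means inhibition above about 40% at 20 µM, limit read from the data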;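 further: cells challenged with 10 nM apelin-13 agonist together with compound; plate controls were apelin-13 plus DMSO wells for no effect and DMSO wells lacking apelin-13 for full effect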
CCR6 antagonist: CCR6 (human) receptor antagonism; CHO-K1 CCR6 PathHunter beta-arrestin, luminescence, CCL20-stimulated; inhibition, % at 20 µM; AID 493098; P51684; hit rate 0.49% among 340,000;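 active means compounds whose inhibition of the agonist-driven luminescence signal at 20 µM reaches about 50%, limit read from the data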;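 further: cells stimulated with CCL20 at 14 nM final; plate controls were DMSO with CCL20 for no effect and DMSO without agonist for full effect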
APOBEC3G inh: blocks human APOBEC3G single-stranded DNA deamination | Q9HC16 | recombinant A3G, ssDNA deamination FAM/TAMRA fluorescence | inhibition, % at 20 µM | hit rate 0.28% among 330,000 | AID 493012;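 active means inhibition of at least 40% at 20 µM, with no more than 30% in the related APOBEC3A deaminase screen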;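 further: plate controls were DMSO wells with A3G for no effect and wells lacking A3G enzyme for full effect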
APJ ag conf: APJ receptor agonism confirmation; shares compounds with APJ agonist; CHO-K1 APJ PathHunter beta-arrestin, luminescence; activation, % at 20 µM; hit rate 10% among 310; AID 2764;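 active means activation above 40%, taking the highest of four retests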;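 further: plate controls were DMSO wells for no effect and apelin-13 at 10 nM for full effect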
An asterisk follows results filed as active; / = no result shown. Only some compounds are listed: those with a hit (about 1.4% of all), similar ones and a draw of the others.

SMILES | APOBEC3A inh | APJ agonist | CXCR6 inh | APJ antagonist | CCR6 antagonist | APOBEC3G inh | APJ ag conf
COC(=O)[C@@]1(Sc2ccc(C)cc2)CC(=O)N(c2ccccc2)[C@@H]1c1ccccc1 | / | / | 8.2 | / | / | / | /
COc1ccc(/C(N)=N/OC(=O)c2ccc([N+](=O)[O-])c(C)c2)cc1OC | -2.3 | 11.1* | -12.6 | -14.1 | -13.3 | -7.7 | 9.5
O=C(CNC(=O)c1nc[nH]c1C(=O)NCc1ccccc1)OCc1ccccc1 | 0.8 | 1.6 | 10.8 | -10.4 | 20.6 | -5.3 | /
O=C(COC(=O)c1ccc2ncsc2c1)Nc1ccc(OC(F)(F)F)cc1 | 0.3 | 17.6* | -4.2 | 2.1 | 4.8 | -3.1 | 12.5
Cc1ccccc1C(=O)O/N=C/c1c(N2CCOCC2)n(C)c2ccccc12 | -0.8 | 14.6* | -14.4 | -76.2 | -17.5 | -1.7 | 25.1
CCOC(=O)CSc1nc2ccc(Nc3nc(N4CCOCC4)nc(N4CCOCC4)n3)cc2s1 | 0.6 | 18.7* | -14.0 | -36.4 | -49.9 | -0.4 | 30.8
CC(C)(C)NC(=O)C(=O)NCCC1=CCCCC1 | -1.1 | -2.8 | 3.0 | 5.4 | 14.3 | -8.9 | /
O=C(Cn1cc(S(=O)(=O)Cc2cccc([N+](=O)[O-])c2)c2ccccc21)N1CCOCC1 | -2.5 | -6.2 | 4.1 | 19.1 | 3.2 | -4.9 | /
COC(=O)Cn1c(C)c(/C=C/c2cc[n+](C)cc2)c2ccccc21 | 79.6 | 2.0 | 4.6 | 10.4 | 9.1 | 30.9 | /
CC(C)C[C@@H](CO)N(Cc1ccccc1)S(=O)(=O)N(Cc1ccccc1)[C@H](CO)CC(C)C | 2.0 | 11.3* | -6.9 | -30.3 | -29.7 | -7.5 | 17.7
COc1cccc(NC(=O)CN(C)C(=O)c2cccc(S(=O)(=O)Nc3ccc(C)cc3)c2)c1 | -4.2 | -1.6 | -1.8 | -5.8 | 5.4 | -5.7 | /
COc1ccc(C(=O)O/N=C(\N)Cc2ccc([N+](=O)[O-])cc2)c(OC)c1 | -4.3 | 21.4* | -10.0 | -23.5 | -11.6 | -14.2 | 31.6
Cc1ccc(-n2nnnc2C(Cl)(Cl)c2nnnn2-c2ccc(C)cc2)cc1 | 5.7 | 33.7* | 9.4 | -28.3 | 51.6* | 21.8 | 40.8*
COC(=O)CCC(=O)OC1(C)C(=O)C=C2C=C3CCCN3C=C2C1=O (stereo unspecified) | 54.2 | 7.6 | -1.1 | -56.1 | -13.5 | 42.8 | /
Cc1cc(C)n2nc3nc(N4CCCCC4)nc(-c4ccco4)c3c2n1 | 39.5 | 73.2* | 3.4 | 25.6 | 16.6 | 31.0 | 40.7*
COc1cccc(CN(C(=O)COc2ccc(C)cc2)C2CCS(=O)(=O)C2)c1 (stereo unspecified) | -4.2 | -3.7 | -1.7 | 13.7 | 2.1 | -6.5 | /
O=C(Nc1ccncc1)c1cc2ccccc2cc1O | -3.3 | 46.6* | -39.8 | -213.1 | -32.5 | -10.6 | 33.0
CC(C)CCN(C(=O)Nc1ccc(Cl)cc1)C1CCN(C(C)C)CC1 | -0.9 | -4.2 | 2.2 | 2.0 | 3.3 | -3.6 | /
COc1cc(S(=O)(=O)N2CCN(Cc3ccc4c(c3)OCO4)CC2)ccc1NC(C)=O | -2.5 | 16.3* | -1.7 | -4.5 | / | -5.0 | -3.6
COc1ccc(/C(N)=N/OC(=O)c2cccs2)cc1OC | -1.2 | 18.1* | -15.4 | -72.2 | -5.1 | -8.8 | 26.1
O=C(/C=C/c1ccco1)NCCc1ccccc1 | 4.3 | -0.5 | 11.1 | 18.9 | 21.9 | -2.3 | /
COc1cc(C(=O)NC(=S)N(C)Cc2ccccc2)cc(OC)c1OC | -3.9 | -5.5 | 5.1 | 4.8 | 8.6 | -6.8 | /
